The values below come from ChEMBL document CHEMBL1153486, “Discovery of a class of potent gap-junction modifiers as novel antiarrhythmic agents” (Bioorg Med Chem Lett, 2009).

The test system of data set [1] is Mus musculus. As to the kind of experiment: Antiarrhythmic activity in calcium chloride-induced mouse arrhythmia model assessed as prolongation of time to conduct cardiac block at 10 pmol/kg, iv relative to control. In kind it is functional, Heart. The essentials:
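Mice received an intravenous infusion of CaCl2 after IV test compound. The read-out was time to cardiac conduction block, expressed as percent increase over control. Values are means of at least three experiments with standard deviation.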

The nature of data set [2]: Stability in rat plasma after 3 hrs. The format is ADME, cell-free. The following applies: read-out: Stability. The gist of the method:
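Rat plasma incubation for 3 h; stability reported as percent of compound remaining.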

Data set [3] is described as follows: Half life in CD1 mouse at 1 mg/kg, iv. The conditions noted are these: in vivo. Set-up: dose 1 mg/kg, route intravenous. In kind it is ADME, organism-based. The gist of the method: (§1)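 CD-1 mice were dosed IV at a nominal 1 mg/kg (actual 0.77 mg/kg or 1.6 mg/kg for some compounds) and PO at 5 mg/kg. Parameters were derived from mean drug concentration, N = 3 animals/time point.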

Data set [4] in a line: Cmax in CD1 mouse at 5 mg/kg, po. In kind it is ADME, organism-based. Further details: dose 5 mg/kg, route oral. The following applies: in vivo. The gist of the method:
as §1

Data set [5] in a line: Volume of distribution at steady state in CD1 mouse at 1 mg/kg, iv. The format is ADME, organism-based. Further details: dose 1 mg/kg, route intravenous. The following applies: in vivo, read-out: Vdss. The essentials:
as §1

Data set [6] is described as follows: AUC in CD1 mouse at 5 mg/kg, po. The format is ADME, organism-based. Set-up: dose 5 mg/kg, route oral. The following applies: plasma. The essentials:
as §1

Data set [7] in a line: Clearance in CD1 mouse at 1 mg/kg, iv. Set-up: dose 1 mg/kg, route intravenous. The following applies: in vivo. The format is ADME, organism-based. The gist of the method:
as §1

A short description of data set [8]: Metabolic stability in rat liver microsomes assessed as half life. The format is ADME, Microsome. A general note: Microsomes from liver hold many membrane-bound enzymes, among them those of drug oxidation.
The target in data set [9] is Voltage-gated inwardly rectifying potassium channel KCNH2 (Homo sapiens, UniProt Q12809). The data set can be described thus: Inhibition of human ERG.
Chain of Voltage-gated inwardly rectifying potassium channel KCNH2 (Q12809 whole entry): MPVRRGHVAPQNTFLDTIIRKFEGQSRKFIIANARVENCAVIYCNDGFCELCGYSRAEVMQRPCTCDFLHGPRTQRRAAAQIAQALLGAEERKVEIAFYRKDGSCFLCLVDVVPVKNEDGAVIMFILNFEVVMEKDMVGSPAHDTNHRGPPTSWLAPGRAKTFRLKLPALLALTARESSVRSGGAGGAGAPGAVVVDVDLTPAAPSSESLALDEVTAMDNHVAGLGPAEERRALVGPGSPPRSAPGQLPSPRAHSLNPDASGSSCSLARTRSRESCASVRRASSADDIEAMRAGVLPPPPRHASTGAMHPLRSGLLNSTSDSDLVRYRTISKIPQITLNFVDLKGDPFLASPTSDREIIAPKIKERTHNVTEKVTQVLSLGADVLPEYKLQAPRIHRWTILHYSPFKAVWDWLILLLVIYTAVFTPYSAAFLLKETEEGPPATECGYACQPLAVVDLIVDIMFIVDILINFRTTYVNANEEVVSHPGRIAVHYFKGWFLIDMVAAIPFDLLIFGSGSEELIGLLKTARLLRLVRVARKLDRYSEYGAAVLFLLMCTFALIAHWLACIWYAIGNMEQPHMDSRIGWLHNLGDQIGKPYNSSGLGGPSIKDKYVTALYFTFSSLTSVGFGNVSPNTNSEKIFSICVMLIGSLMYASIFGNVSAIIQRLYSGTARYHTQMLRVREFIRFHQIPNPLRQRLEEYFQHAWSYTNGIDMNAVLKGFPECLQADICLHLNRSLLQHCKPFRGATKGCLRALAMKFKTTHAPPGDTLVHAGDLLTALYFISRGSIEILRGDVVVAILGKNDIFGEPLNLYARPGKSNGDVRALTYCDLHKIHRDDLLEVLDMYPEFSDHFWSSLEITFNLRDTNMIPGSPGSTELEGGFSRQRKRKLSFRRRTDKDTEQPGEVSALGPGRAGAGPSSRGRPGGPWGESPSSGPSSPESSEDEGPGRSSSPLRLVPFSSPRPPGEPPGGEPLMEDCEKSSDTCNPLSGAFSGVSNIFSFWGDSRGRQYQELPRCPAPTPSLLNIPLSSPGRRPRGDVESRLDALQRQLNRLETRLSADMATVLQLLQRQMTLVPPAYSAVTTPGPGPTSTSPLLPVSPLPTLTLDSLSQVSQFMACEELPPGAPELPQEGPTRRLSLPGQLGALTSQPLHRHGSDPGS
Data set [10] is described as follows: Oral bioavailability in CD1 mouse at 5 mg/kg. The format is ADME, organism-based. The following applies: in vivo. The essentials:
as §1

Data set [11] can be described thus: Half life in CD1 mouse at 5 mg/kg, po. The format is ADME, organism-based. Set-up: dose 5 mg/kg, route oral. The following applies: in vivo. The essentials: as §1
For data set [12], the system named is Mus musculus. As to the kind of experiment: Antiarrhythmic activity in calcium chloride-induced mouse arrhythmia model assessed as prolongation of time to conduct cardiac block at 1 to 30 mg/kg, po relative to control. The conditions noted are these: Heart. The format is functional, organism-based. The gist of the method: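 Compounds were given orally at 1–30 mg/kg to mice, which then received an intravenous CaCl2 infusion. The read-out was prolongation of time to conduction block versus control.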

A short description of data set [13]: Inhibition of CYP450. The format is ADME.
Data set [14] in a line: Metabolic stability in human liver microsomes assessed as half life. The format is ADME, Microsome.
The nature of data set [15]: Tmax in CD1 mouse at 5 mg/kg, po. In kind it is ADME, organism-based. Further details: dose 5 mg/kg, route oral. The conditions noted are these: in vivo. The gist of the method:
as §1

Active and inactive are the calls of the source. Bounds are passed on as bounds.

On to `CNCC(=O)N1C[C@H](NC(=O)c2ccccc2)C[C@H]1C(=O)O`, for which the Activity in the data set on Mus musculus [1] amounted to 120.7%. Also, in data set [2], the remaining at 3 h was 100%.
As to `COC(=O)[C@@H]1C[C@@H](NC(=O)c2ccccc2)CN1C(=O)CNC(=O)OC(C)(C)C`, in the data set on Mus musculus [1], the Activity was 166.3%. For the same compound, the remaining at 3 h in data set [2] came out at 0%.
As to `NCC(=O)N1C[C@H](NC(=O)c2ccccc2)C[C@H]1C(=O)NC1CC1`, the half-life in [3] is 126 min; in data set [8], greater than 30 min; in [11], 72 min; in data set [14], greater than 30 min. The same compound returned a Cmax in data set [4] of 87 ng/mL. Moreover, in data set [5], the Vd is 0.6 L/kg. This compound showed an AUC in [6] of 305 ng·h/mL. In addition, the clearance in data set [7] was 20 mL/min/kg. Also, the figures for the Activity result (in data set [9]; with Mus musculus [1]; in data set [13]) were “Not Active”, 196% and “Not Active”, respectively. Moreover, in data set [10], the bioavailability is 7%. For the same compound, the outcome in the data set on Mus musculus [12] was Active. Also, in [2], the remaining at 3 h is 96%. Also, the time to peak (Tmax) in data set [15] came to 15 min.
Take `CC(C)(C)OC(=O)NCC(=O)N1C[C@H](NC(=O)c2ccccc2)C[C@H]1C(=O)O`: the Activity in the data set on Mus musculus [1] is on record as 156.2%. In data set [2], the remaining at 3 h is 100%.
For `NCC(=O)N1C[C@H](NC(=O)c2ccccc2)C[C@H]1C(=O)N[C@@H]1CCOC1` the same measures were 143.5% and 100%.
Consider `NCC(=O)N1C[C@H](NC(=O)c2ccccc2)C[C@H]1C(N)=O`, for which the Activity in the data set on Mus musculus [1] was determined as 193.2%. Besides, the remaining at 3 h in [2] stood at 27%.
Consider `CC(C)NC(=O)[C@@H]1C[C@@H](NC(=O)c2ccccc2)CN1C(=O)CN`, for which the half-life in data set [3] is 54 min; in [8], greater than 30 min; in [11], 96 min; in data set [14], greater than 30 min. The peak level in data set [4] (Cmax) was 44 ng/mL. In data set [5], the Vd amounted to 2 L/kg. Besides, the exposure (AUC) in [6] is 90 ng·h/mL. In addition, the clearance in data set [7] is 58 mL/min/kg. The values for the Activity result (in [9]; in the data set with Mus musculus [1]; in data set [13]) were “Not Active”, 162% and “Not Active”, respectively. This compound also yielded a bioavailability in data set [10] of 6%. Moreover, the outcome in the data set with Mus musculus [12] was Active. In addition, in data set [2], the remaining at 3 h was 100%. In addition, the Tmax in data set [15] came out at 15 min.
`CN(C)CC(=O)N1C[C@H](NC(=O)c2ccccc2)C[C@H]1C(=O)O`: in the data set on Mus musculus [1], the Activity was 118.9%. Moreover, in data set [2], the remaining at 3 h was 100%.

For orientation: half-life means the time needed for the level to fall by half in the phase considered. What is called Cmax is the maximum level reached in the sampled fluid or tissue. As a reminder, the AUC is the area under the concentration-time curve, a measure of exposure. Higher therefore signals more exposure. The clearance is the rate of elimination divided by the concentration. Low readings indicate inefficient removal, high ones efficient removal. In general, bioavailability refers to the share of a dose that reaches the circulation, judged against a reference dose that is usually intravenous. Broadly, the Tmax is the time at which the peak concentration occurs.
